We go through one compound from article PMC9218157 (Heliyon, 2022).

Marks after values point to notes of the source that are not given here.

The nature of assay [1]: DPPH free radical scavenging activity. The conditions noted are these: mean ± SE; concentration showing 50% of antioxidant activity. The essentials: (§1)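 Procedure taken from a cited method; the paper gives no reagent levels, times or read-out wavelength. Test compounds were a pyridine Schiff base ligand and its Cu(II) and Zn(II) complexes, with butylated hydroxyanisole (BHA) as positive control.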

Assay [2] can be described thus: ABTS cation radical scavenging activity. The conditions noted are these: mean ± SE; concentration showing 50% of antioxidant activity. The essentials:
as §1

A short description of assay [3]: Superoxide anion radical scavenging activity. Particulars: mean ± SE; concentration showing 50% of antioxidant activity. An outline of the steps:
as §1

Assay [4] concerns the target T1, type-VI B porcine pancreatic α-amylase (Sus scrofa, UniProt P00690).
T1 sequence (P00690 16-511): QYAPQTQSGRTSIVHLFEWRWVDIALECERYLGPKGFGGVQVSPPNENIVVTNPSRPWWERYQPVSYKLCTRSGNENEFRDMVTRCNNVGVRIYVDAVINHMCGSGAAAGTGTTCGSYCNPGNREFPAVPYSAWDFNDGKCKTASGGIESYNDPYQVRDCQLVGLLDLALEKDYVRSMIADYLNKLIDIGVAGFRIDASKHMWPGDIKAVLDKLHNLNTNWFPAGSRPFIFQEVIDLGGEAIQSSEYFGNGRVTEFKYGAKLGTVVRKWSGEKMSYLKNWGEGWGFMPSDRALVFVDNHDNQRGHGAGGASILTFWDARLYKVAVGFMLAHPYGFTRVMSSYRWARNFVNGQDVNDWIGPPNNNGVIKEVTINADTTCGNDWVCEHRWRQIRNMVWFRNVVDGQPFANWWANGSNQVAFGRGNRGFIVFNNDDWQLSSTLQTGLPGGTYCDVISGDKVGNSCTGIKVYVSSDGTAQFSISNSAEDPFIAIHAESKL
Nature of the assay: Inhibition of α-amylase. Type of assay: biochemical.

For `COc1cc(C=Nc2ccc([N+](=O)[O-])cn2)ccc1O` [HL, 2-methoxy-4-(((5-nitropyridin-2-yl)imino)methyl)phenol], the “EC50 Radical scavenging activities DPPH” value in assay [1] is listed as 3.10 ± 0.47^d mg/mL. The “EC50 Radical scavenging activities ABTS” value in assay [2] was 4.65 ± 0.61^d mg/mL. For the same compound, in assay [3], the “EC50 Radical scavenging activities Superoxide” value is 5.25 ± 2.35^d mg/mL. Moreover, in assay [4], the midpoint of inhibition, the IC50, lay at 11.3 mM.
